Source: PMC9539578 (Basic & Clinical Pharmacology & Toxicology, 2022)
Where a name gives a salt, the structure may show the parent alone. Where a SMILES comes first, the peptide text is derived from it.

Legend:
[1] = target: GPR15 receptor / Gi2 (Homo sapiens, UniProt P49685); assay: BRET G protein activation assay, Gi2; type: cell-based, human (GPR15); rat (Gi2)
Summary of the method: (§1)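 HEK293A cells transfected 20–24 h before assay with GPR15 (1.26 μg), Venus(155–239)-Gβ1, Venus(1–155)-Gγ2 and masGRK3ct-Nluc (0.21 μg each), and an optimized amount of the Gα DNA. Cells were given furimazine (1:250) for 3 min, then rising agonist concentrations. BRET ratio is 535/475 nm emission. Emax per concentration was buffer-corrected, normalized to the maximum, and fitted with a four-parameter model. 3–5 independent experiments, 2–3 replicates.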

[2] = target: GPR15 receptor / GoB (Homo sapiens, UniProt P49685); assay: BRET G protein activation assay, GoB; type: cell-based
Summary of the method: as §1

[3] = target: GPR15 receptor / Gi1 (Homo sapiens, UniProt P49685); assay: BRET G protein activation assay, Gi1; type: cell-based, human (GPR15); rat (Gi1)
Summary of the method: as §1

[4] = target: GPR15 receptor / Gi3 (Homo sapiens, UniProt P49685); assay: BRET G protein activation assay, Gi3; type: cell-based, human (GPR15); rat (Gi3)
Summary of the method: as §1

[5] = target: T1, GPR15 receptor (Gi/o) (Homo sapiens, UniProt P49685); assay: HTRF Gi cAMP assay; type: cell-based
T1 sequence (P49685 1-360): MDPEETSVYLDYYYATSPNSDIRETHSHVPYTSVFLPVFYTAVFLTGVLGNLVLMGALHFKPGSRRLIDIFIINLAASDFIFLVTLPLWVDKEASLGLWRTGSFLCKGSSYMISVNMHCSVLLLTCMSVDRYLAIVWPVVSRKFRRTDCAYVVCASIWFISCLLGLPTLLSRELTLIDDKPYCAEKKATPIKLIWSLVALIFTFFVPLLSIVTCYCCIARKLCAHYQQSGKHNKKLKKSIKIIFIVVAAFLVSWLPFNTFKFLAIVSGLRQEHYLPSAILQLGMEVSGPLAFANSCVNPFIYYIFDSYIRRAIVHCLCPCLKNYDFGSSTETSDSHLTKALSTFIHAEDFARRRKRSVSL
Summary of the method: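 HEK293A cells stably expressing human GPR15 (G418-selected) were harvested non-enzymatically. Where stated, cells were pretreated 24 h with PTX 100 ng/ml. 4000 cells/well in HBSS/20 mM HEPES/1 mM CaCl2/1 mM MgCl2/100 μM IBMX, pH 7.4, were mixed with threefold-diluted peptide in ligand buffer containing 3 μM forskolin, 30 min at room temperature. HTRF cAMP detection ran 1 h in the dark. Standard-curve cAMP was normalized to forskolin and given a four-parameter EC50 fit; triplicates, 3–5 experiments.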

[6] = target: GPR15 receptor / GoA (Homo sapiens, UniProt P49685); assay: BRET G protein activation assay, GoA; type: cell-based
Summary of the method: as §1

[7] = tested on: muscarinic acetylcholine receptors; assay: HTRF Gq IP1 assay, positive control; type: cell-based; details: endogenous receptors (mAChR1, mAChR3 and mAChR5) in HEK293A cells
Summary of the method: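 Carbachol, added at 2× final concentration in HBSS/20 mM HEPES/1 mM CaCl2/1 mM MgCl2/0.01% pluronic acid, pH 7.4, acted on 20 000 HEK293A-GPR15 cells/well with 30 mM LiCl for 30 min at 37 °C. HTRF IP1 detection ran 1 h in the dark at room temperature (665/615 nm). IP1 from a standard curve, buffer-corrected and normalized to the carbachol maximum; 3–5 experiments in triplicate.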

[8] = tested on: β2‐adrenergic receptor; assay: HTRF Gs cAMP assay, positive control; type: cell-based; details: endogenous receptor in HEK293A cells
Summary of the method: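 Run like the Gi cAMP assay without forskolin. HEK293A-GPR15 cells in HBSS/HEPES buffer with 100 μM IBMX, pH 7.4, were stimulated with isoproterenol via the endogenous β2-adrenergic receptor, 30 min at room temperature. HTRF cAMP detection ran 1 h in the dark (665/615 nm). cAMP from a standard curve, buffer-corrected and normalized to the isoproterenol maximum; 3–5 experiments in triplicate.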

[9] = target: T2, G protein-coupled receptor 15 (GPR15) (human) (UniProt P49685)
T2 sequence: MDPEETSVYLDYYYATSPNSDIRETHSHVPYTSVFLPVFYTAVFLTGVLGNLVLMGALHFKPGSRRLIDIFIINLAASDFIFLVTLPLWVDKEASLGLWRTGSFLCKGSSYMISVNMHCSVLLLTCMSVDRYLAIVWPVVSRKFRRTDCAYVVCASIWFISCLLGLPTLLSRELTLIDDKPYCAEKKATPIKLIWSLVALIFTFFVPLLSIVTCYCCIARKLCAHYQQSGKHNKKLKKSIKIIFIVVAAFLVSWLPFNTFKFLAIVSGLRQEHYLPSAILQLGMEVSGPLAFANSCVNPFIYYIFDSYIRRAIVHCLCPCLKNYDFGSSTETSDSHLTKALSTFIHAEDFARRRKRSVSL

Chain of GPR15 receptor / GoA (P09471 2-354 partner limits assumed, one chain of several): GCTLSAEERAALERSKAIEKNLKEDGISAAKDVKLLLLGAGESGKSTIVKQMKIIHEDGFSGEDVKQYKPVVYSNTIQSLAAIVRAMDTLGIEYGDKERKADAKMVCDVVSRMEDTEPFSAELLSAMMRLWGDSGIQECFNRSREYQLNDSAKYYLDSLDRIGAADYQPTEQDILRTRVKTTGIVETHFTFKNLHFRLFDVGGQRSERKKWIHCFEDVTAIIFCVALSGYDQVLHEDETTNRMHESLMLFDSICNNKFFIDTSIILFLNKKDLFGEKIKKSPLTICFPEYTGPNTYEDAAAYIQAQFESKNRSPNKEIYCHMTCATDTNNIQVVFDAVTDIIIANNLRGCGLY
Chain of GPR15 receptor / GoA (P62873 2-340 partner limits assumed, one chain of several): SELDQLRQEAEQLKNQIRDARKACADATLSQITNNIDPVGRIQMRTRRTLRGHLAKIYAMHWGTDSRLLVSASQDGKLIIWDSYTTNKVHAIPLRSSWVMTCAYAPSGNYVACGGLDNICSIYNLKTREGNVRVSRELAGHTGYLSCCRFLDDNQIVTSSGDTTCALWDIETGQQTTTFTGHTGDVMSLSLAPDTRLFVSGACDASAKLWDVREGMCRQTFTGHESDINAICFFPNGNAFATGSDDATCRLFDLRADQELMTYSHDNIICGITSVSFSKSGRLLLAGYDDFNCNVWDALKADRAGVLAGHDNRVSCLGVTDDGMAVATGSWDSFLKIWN
Chain of GPR15 receptor / GoA (P59768 2-68 partner limits assumed, one chain of several): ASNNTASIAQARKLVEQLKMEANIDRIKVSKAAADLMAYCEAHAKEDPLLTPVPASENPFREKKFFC
Chain of GPR15 receptor / Gi3 (P08753 2-354 partner limits assumed, one chain of several): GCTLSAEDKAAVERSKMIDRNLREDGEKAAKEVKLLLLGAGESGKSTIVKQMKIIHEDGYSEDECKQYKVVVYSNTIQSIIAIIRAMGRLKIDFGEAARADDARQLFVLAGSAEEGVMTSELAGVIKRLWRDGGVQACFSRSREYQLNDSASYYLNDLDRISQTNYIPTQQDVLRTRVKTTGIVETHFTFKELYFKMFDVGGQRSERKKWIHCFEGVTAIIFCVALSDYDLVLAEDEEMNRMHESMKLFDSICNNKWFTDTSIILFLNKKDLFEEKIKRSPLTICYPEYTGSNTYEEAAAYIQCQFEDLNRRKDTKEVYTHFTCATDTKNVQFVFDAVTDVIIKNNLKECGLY
Chain of GPR15 receptor / Gi3 (P62873 2-340 partner limits assumed, one chain of several): as the sequence (P62873 2-340 partner limits assumed, one chain of several) above
Chain of GPR15 receptor / Gi3 (P59768 2-68 partner limits assumed, one chain of several): as the sequence (P59768 2-68 partner limits assumed, one chain of several) above
Chain of GPR15 receptor / Gi2 (P04897 2-355 partner limits assumed, one chain of several): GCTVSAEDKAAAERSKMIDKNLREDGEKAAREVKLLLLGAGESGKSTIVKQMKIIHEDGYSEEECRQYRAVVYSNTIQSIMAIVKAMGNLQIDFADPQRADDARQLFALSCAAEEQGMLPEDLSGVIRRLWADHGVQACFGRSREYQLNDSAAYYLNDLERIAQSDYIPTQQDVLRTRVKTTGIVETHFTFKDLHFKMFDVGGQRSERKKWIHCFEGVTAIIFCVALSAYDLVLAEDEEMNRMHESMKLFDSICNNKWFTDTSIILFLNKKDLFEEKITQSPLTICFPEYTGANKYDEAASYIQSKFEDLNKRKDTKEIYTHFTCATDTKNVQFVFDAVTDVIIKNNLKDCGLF
Chain of GPR15 receptor / Gi2 (P62873 2-340 partner limits assumed, one chain of several): as the sequence (P62873 2-340 partner limits assumed, one chain of several) above
Chain of GPR15 receptor / Gi2 (P59768 2-68 partner limits assumed, one chain of several): as the sequence (P59768 2-68 partner limits assumed, one chain of several) above
Chain of GPR15 receptor / Gi1 (P10824 2-354 partner limits assumed, one chain of several): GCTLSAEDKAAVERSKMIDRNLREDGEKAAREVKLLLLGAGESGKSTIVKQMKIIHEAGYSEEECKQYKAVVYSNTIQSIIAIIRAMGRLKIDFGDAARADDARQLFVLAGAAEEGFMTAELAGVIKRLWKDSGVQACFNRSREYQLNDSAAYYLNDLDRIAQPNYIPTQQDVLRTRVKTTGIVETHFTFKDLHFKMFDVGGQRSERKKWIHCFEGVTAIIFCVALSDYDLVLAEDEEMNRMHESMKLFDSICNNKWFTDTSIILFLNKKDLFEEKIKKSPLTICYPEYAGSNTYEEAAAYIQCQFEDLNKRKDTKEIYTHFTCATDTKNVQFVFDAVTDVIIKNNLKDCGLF
Chain of GPR15 receptor / Gi1 (P62873 2-340 partner limits assumed, one chain of several): as the sequence (P62873 2-340 partner limits assumed, one chain of several) above
Chain of GPR15 receptor / Gi1 (P59768 2-68 partner limits assumed, one chain of several): as the sequence (P59768 2-68 partner limits assumed, one chain of several) above
Chain of GPR15 receptor / GoB (P09471 2-354 isoform P09471-2 partner limits assumed, one chain of several): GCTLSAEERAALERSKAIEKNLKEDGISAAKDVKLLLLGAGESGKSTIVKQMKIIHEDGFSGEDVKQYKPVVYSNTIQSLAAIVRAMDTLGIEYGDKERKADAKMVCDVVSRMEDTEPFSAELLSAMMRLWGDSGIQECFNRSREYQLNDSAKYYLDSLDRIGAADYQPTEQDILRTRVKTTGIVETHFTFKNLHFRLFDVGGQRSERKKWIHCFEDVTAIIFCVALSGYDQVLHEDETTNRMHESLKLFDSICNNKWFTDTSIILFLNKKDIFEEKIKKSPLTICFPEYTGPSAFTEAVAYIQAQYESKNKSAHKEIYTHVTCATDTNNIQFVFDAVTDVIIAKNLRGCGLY
Chain of GPR15 receptor / GoB (P62873 2-340 partner limits assumed, one chain of several): as the sequence (P62873 2-340 partner limits assumed, one chain of several) above
Chain of GPR15 receptor / GoB (P59768 2-68 partner limits assumed, one chain of several): as the sequence (P59768 2-68 partner limits assumed, one chain of several) above

## CC(C)C[C@H](NC(=O)[C@H](C)NC(=O)CNC(=O)[C@@H]1CCCN1C(=O)[C@@H](NC(=O)[C@@H](NC(=O)[C@H](Cc1c[nH]c2ccccc12)NC(=O)[C@@H](N)CC(C)C)C(C)C)C(C)C)C(=O)N1CCC[C@H]1C(=O)N[C@@H](CCC(N)=O)C(=O)N[C@H](C(=O)O)C(C)C [GPR15L(71–81)] (H-LWVVPGALPQV-OH)
[1]
  EC50: 1700 nM
[2]
  EC50: 2510 nM
[3]
  EC50: 724 nM
[4]
  EC50: 912 nM
[5]
  EC50: 407 nM
[6]
  EC50: 3020 nM

## C[N+](C)(C)CCOC(N)=O [carbachol, carbamoylcholine chloride]
[7]
  IP1 level: robust IP1 level increase

## pertussis toxin [PTX]
[5]; hGPR15-HEK293A, PTX 100 ng/ml for 24 h
  inhibition of cAMP production in presence of PTX: inhibition could be eliminated

## CC(C)NCC(O)c1ccc(O)c(O)c1 (stereo not drawn) [isoproterenol, isoproterenol bitartrate salt]
[8]
  cAMP level: robust cAMP level increase

B1: human GPR15L(25–81) peptide (ligand)
peptide: KRRPAKAWSGRRTRLCCHRVPSPNSTNLKGHHVRLCKPCKLEPEPRLWVVPGALPQV
[9]
  pEC50, BRET G protein activation assay, Gi1: 7.79
  pEC50, BRET G protein activation assay, Gi2: 7.14
  pEC50, BRET G protein activation assay, Gi3: 7.69
  pEC50, BRET G protein activation assay, GoA: 7.28
  pEC50, BRET G protein activation assay, GoB: 7.54

## LWVVPGALPQV [human GPR15L(71–81) peptide]
[9]
  pEC50, BRET G protein activation assay, Gi1: 6.14
  pEC50, BRET G protein activation assay, Gi2: 5.77
  pEC50, BRET G protein activation assay, Gi3: 6.04
  pEC50, BRET G protein activation assay, GoA: 5.52
